Test results taken from ChEMBL document CHEMBL1139826, “Synthesis, biological activity, and SAR of antimycobacterial 2- and 8-substituted 6-(2-furyl)-9-(p-methoxybenzyl)purines” (Bioorg Med Chem, 2007).
Converted amounts (≈) assume the structure as drawn.

Assays:
[1] = tested on: Mycobacterium tuberculosis; assay: Antimicrobial activity against Mycobacterial tuberculosis ATCC 27294 at […]; type: functional
[2] = Selectivity index, ratio of IC50 for Vero cells to MIC of Mycobacterium tuberculosis H37Rv; type: functional
Vero = assay: Cytotoxicity against Vero cells; type: cell-based; details: Chlorocebus sabaeus
How it was run: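 IC50 was measured in VERO mammalian cells, and only for compounds that met the M. tuberculosis MIC cutoff for follow-up. A selectivity index was then calculated as the VERO IC50 divided by the Mtb MIC.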

Escherichia coli = assay: Antimicrobial activity against Escherichia coli ATCC 25922; type: functional
Staphylococcus aureus = assay: Antimicrobial activity against Staphylococcus aureus ATCC 25923; type: functional

| SMILES | inhibition at […] [1] [%] | Ratio [2] [µg/mL] | other results |
| --- | --- | --- | --- |
| COc1ccc(Cn2cnc3c(-c4ccco4)nc(Oc4ccccc4)nc32)cc1 | 72 | – | – |
| COc1ccc(Cn2cnc3c(-c4ccco4)nc(SC)nc32)cc1 | – | 3.9 | IC50 (Vero): 3.05 µg/mL (≈ 8.65 µM) |
| COc1ccc(Cn2cnc3c(-c4ccco4)nc(Cl)nc32)cc1 | – | >26 | MIC (Escherichia coli): > 32 µg/mL; MIC (Staphylococcus aureus): > 32 µg/mL |
| COc1ccc(Cn2cnc3c(-c4ccco4)ncnc32)cc1 | – | >40 | – |
| COc1ccc(Cn2cnc3c(-c4ccco4)nc(N(C)C)nc32)cc1 | 34 | – | – |
